Bioassay records: PubChem, The Scripps Research Institute Molecular Screening Center
PAFAH1B3 FP inh = inhibitors of human PAFAH1B3 | 340,000 compounds, 0.28% hits | recombinant PAFAH1B3, FP-rhodamine probe, fluorescence polarization | Q15102 | inhibition, % at 3.39 µM | AID 492972;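 active = inhibition above the screen-wide average of all tested compounds plus 3 SD, cut at about 25% in these data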;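 note: 0% = enzyme with DMSO only and 100% = wells lacking PAFAH1B3 protein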
Target sequence (Q15102 whole entry, looked up): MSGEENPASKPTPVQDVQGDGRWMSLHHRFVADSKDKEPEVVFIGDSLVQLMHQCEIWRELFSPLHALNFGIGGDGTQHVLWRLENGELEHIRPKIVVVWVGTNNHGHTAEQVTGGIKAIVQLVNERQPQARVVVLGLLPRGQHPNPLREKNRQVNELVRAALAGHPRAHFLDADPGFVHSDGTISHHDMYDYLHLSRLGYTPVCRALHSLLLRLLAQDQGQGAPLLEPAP
PAFAH2 inh = inhibitors of human PAFAH2; Q99487; recombinant PAFAH2, FP-rhodamine activity probe, fluorescence polarization; inhibition, % at 3.39 µM; 340,000 compounds, 0.99% hits;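 active = inhibition above the mean over all tested compounds plus 3 SD, cut at about 30% in these data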;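 note: inhibitors block probe labeling of enzyme so polarization drops; 0% = enzyme with DMSO and 100% = wells lacking PAFAH2 protein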
PAFAH1B2 inh = PAFAH1B2 (human) inhibition; P68402; recombinant PAFAH1B2, FP-rhodamine activity probe, fluorescence polarization; inhibition, % at 3.39 µM; 340,000 compounds, 1.2% hits;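 active = inhibition above the mean of all tested compounds plus 3 SD, cut at about 24% in these data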;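 note: 0% = enzyme with DMSO and 100% = wells lacking PAFAH1B2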
Target sequence (P68402 whole entry, looked up): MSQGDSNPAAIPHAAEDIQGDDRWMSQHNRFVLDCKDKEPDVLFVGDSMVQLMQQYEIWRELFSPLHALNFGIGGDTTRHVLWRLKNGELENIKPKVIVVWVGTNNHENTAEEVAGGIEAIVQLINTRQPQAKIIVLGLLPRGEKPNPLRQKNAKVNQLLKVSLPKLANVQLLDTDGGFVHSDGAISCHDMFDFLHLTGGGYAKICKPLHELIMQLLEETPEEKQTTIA
pPAFAH FP inh = pPAFAH (human) enzyme inhibition | AID 463082 | Q13093 | 330,000 compounds, 1.5% hits | recombinant pPAFAH, FP-rhodamine probe fluorescence polarization | inhibition, % at 3.39 µM;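 active = inhibition above the mean inhibition across the screen plus 3 SD, cut at about 25% in these data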;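 note: inhibitors block binding of the rhodamine activity-based probe so polarization drops; 0% = enzyme with DMSO and 100% = wells lacking pPAFAH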
RBBP9 inh = blocks human serine hydrolase RBBP9. inhibition, % at 7.94 µM. AID 1515. O75884. recombinant RBBP9, FP-Rh probe fluorescence polarization. 220,000 compounds, 0.2% hits;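 active = inhibition above the campaign mean of all tested compounds plus 3 SD, cut at about 14% in these data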;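 note: plate controls were DMSO wells with RBBP9 for no effect and wells lacking RBBP9 protein for full effect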
Target sequence (O75884 whole entry, looked up): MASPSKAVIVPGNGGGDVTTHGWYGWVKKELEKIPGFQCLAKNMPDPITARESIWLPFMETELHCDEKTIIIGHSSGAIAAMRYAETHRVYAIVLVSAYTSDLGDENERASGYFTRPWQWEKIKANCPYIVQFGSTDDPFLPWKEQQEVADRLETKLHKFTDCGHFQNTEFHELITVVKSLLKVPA
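Test system: recombinant human RBBP9; Timing: 30 min then 45 min, 25 °C; Detection: fluorescence polarization; Control set: RBBP9 with DMSO as uninhibited control, no-protein wells as full inhibition; Compound dosing: one concentration, 7.94 µM nominal, 0.794% DMSO; Probe or stimulus: FP-Rh activity-based probe, 375 nM before mixing.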
PAFAH2 confirm = PAFAH2 (human) inhibition, confirmed. inhibition, % at 3.39 µM. recombinant PAFAH2, FP-rhodamine activity probe, fluorescence polarization. 2,300 compounds, 65% hits. shares compounds with PAFAH2 inh;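 active = mean inhibition over three repeats above a set limit taken from the earlier primary screen, cut at about 30% in these data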;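 note: inhibitor blocks binding of rhodamine activity probe so polarization falls; 0% = enzyme with DMSO and 100% = wells lacking PAFAH2 protein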
The depositor's hits bear a star; / = not tested or not shown. Sampled rows, rich in hits. Any-hit rate of the full collection: about 2.7%.

SMILES | PAFAH1B3 FP inh | PAFAH2 inh | PAFAH1B2 inh | pPAFAH FP inh | RBBP9 inh | PAFAH2 confirm
COc1cccc(C2/C(=C(/O)c3ccc4c(c3)CC(C)O4)C(=O)C(=O)N2CC2CCCO2)c1 (stereo not given) | 2.9 | 3.8 | 0.2 | / | / | /
CCc1noc(C)c1C(=O)N1CCN(S(=O)(=O)c2ccc(Cl)s2)CC1 | 5.0 | 1.4 | 3.6 | 1.1 | / | /
Cc1ccc2cc(CCNC(=O)c3cccs3)c(=O)[nH]c2c1C | 0.4 | 9.9 | 3.9 | -1.4 | -8.3 | /
CCOc1ncccc1C(=O)OCC(=O)Nc1cc(S(=O)(=O)N2CCOCC2)ccc1Cl | 2.2 | 44.0* | -2.6 | 14.5 | -6.7 | 38.5*
Oc1ccccc1C=Nc1cccc2ccccc12 | 0.1 | 0.7 | 2.7 | 5.8 | / | /
O=C1c2cc(N3CCCC3)c([N+](=O)[O-])cc2C(=O)N1c1ccccc1 | 6.1 | 11.7 | 5.2 | -5.0 | -4.0 | /
Cc1ccc(NC(=O)COC(=O)c2cccnc2Cl)cc1S(=O)(=O)N1CCCCC1 | 16.1 | 52.8* | 5.2 | 3.9 | 0.2 | 33.7*
O=C(COC(=O)C1CC2C=CC1C2)Nc1ccccc1[N+](=O)[O-] (stereo not given) | 10.8 | 76.8* | 1.0 | 12.9 | / | 57.7*
Cc1c(C)c2c(OCC(=O)Nc3cccnc3)cc3c(c2oc1=O)CCC(C)(C)O3 | 9.9 | 33.3* | 4.3 | 20.2 | / | 11.3
COc1ccc(C(=O)OCC(=O)Nc2cccc(S(=O)(=O)N3CCCCCC3)c2)cc1[N+](=O)[O-] | -2.0 | 38.3* | -4.2 | / | / | 25.7
Cc1cccc(C(=O)N2c3ccccc3C(=O)OC2c2ccc3c(c2)OCO3)c1 (stereo not given) | 3.5 | 31.1* | 3.8 | -1.2 | -3.0 | 34.2*
Cc1ccc(SCC(=O)OCC(=O)N(CC(C)C)C2CCS(=O)(=O)C2)cc1C (stereo not given) | 4.0 | -0.9 | 12.9 | 0.2 | / | /
Cc1c(C)n(C(=O)CSc2nc3ccccc3[nH]2)c2ccccc12 | 2.8 | 12.9 | 0.4 | 11.9 | -5.5 | /
CCCCNc1c(-c2ccc(OC)c(SC3CCCCC3)c2)nc2cc(C)ccn12 | 6.4 | -0.1 | 4.3 | 21.2 | / | /
CSCC[C@H](NC(=O)C(C)Oc1ccc(Cl)cc1)c1nc2ccccc2[nH]1 (stereo not given in full) | -0.9 | 4.1 | 19.3 | 3.5 | -10.9 | /
Cc1ccc(C(=O)OCC(=O)NC2CCCC2)cc1C | 8.9 | 86.6* | 4.4 | 17.4 | / | 82.0*
COc1ccc(C(=O)OC(C)C(=O)NC2CCCc3ccccc32)cc1OC (stereo not given) | 8.0 | -2.6 | 5.0 | 1.2 | / | /
Cc1sc2nc(C(C)(C)C)oc(=O)c2c1C | -6.9 | 35.8* | 4.8 | 8.8 | -7.6 | 39.6*
O=C(COC(=O)C1=COCCO1)NC1CCCCC1 | 1.9 | 57.5* | 3.4 | 2.4 | / | 55.5*
C=C1CCN([C@@H](C)C(=O)OCc2cccc(C)c2)S(=O)(=O)c2ccccc21 | 4.1 | 10.0 | 0.7 | -1.3 | / | /
O=C(COC(=O)c1ccc(O)cc1O)NC12CC3CC(CC(C3)C1)C2 | -1.6 | 74.6* | 12.4 | 11.5 | / | 59.9*
COc1ccc(CNC(=O)/C=C/c2ccc(S(=O)(=O)NCc3ccco3)cc2)cc1OC | 4.5 | -1.9 | -6.6 | 16.1 | 1.9 | /
COc1ccc(NC(=O)COC(=O)CC2CCCCC2)cc1 | 0.5 | 47.8* | -1.6 | 6.8 | / | 42.4*
O=C(CCCOC(=O)c1ccc(O)cc1)c1ccccc1 | 8.2 | 49.9* | 8.1 | 12.9 | / | 44.8*
CCn1c2ccccc2c2cc(NC(=O)COC(=O)c3cc(S(N)(=O)=O)c(Cl)cc3Cl)ccc21 | -3.7 | -3.3 | -2.2 | 1.9 | -11.2 | /
SMILES | PAFAH1B3 FP inh | PAFAH2 inh | PAFAH1B2 inh | pPAFAH FP inh | RBBP9 inh | PAFAH2 confirm
O=C(CCC(=O)c1cccs1)OCC(=O)c1ccccc1F | 10.9 | 2.1 | 3.0 | / | / | /
COc1cc(Cl)c(C)cc1NC(=O)COC(=O)c1ccc(CN2CCCC2=O)cc1 | -0.3 | 43.3* | -5.7 | 8.8 | / | 23.3
COc1ccc(-n2c(Cc3cccn3C)nnc2SCC(=O)Nc2cccc(OC)c2)cc1 | -2.0 | 9.7 | -2.8 | -3.9 | -9.6 | /
Cc1noc(C)c1COc1cccc(C(=O)Nc2ccccc2N2CCOCC2)c1 | 5.0 | -2.9 | -4.0 | 3.3 | -4.8 | /
Cc1cc(C)n2nnnc2n1 | 2.0 | -1.9 | 1.0 | 1.6 | -5.8 | /
O=C(O)c1ccccc1C(=O)OCc1ccccc1 | 3.0 | 4.1 | -0.4 | -0.5 | -3.8 | /
CSc1nc2ccc(NS(=O)(=O)c3c(Cl)cccc3Cl)cc2s1 | -2.5 | 12.2 | -0.1 | 8.0 | -10.2 | /
O=C(COC(=O)C1CC1)Nc1ccc([N+](=O)[O-])cc1C(F)(F)F | 4.8 | 53.0* | -3.6 | 13.3 | / | 44.6*
COC(=O)C(C)Sc1nc2ccsc2c(=O)n1Cc1ccccc1 (stereo not given) | 0.4 | 34.5* | 2.1 | 1.6 | / | 23.5
C/C(=N\Nc1ccc(F)cc1F)c1cccs1 | / | / | / | 4.0 | -2.4 | /
O=C(COC(=O)c1ccc(O)cc1)NC(c1ccccc1)c1ccccc1 | 1.1 | 46.0* | 10.1 | 16.5 | / | 36.4*
O=C(NC(=S)NNC(=O)c1ccccc1O)c1ccccc1 | 11.5 | 31.3* | 4.7 | 9.5 | / | 24.3
O=C(OCC(=O)N1CCOCC1)c1ccc(Br)cc1 | 4.2 | 18.2 | 9.7 | 1.1 | / | /
COc1ccc(C(=O)OCC(=O)NC2CCCCCCC2)cc1OC | 6.1 | 86.6* | -0.8 | 13.0 | / | 78.0*
CCCCCCC(=O)N/N=C/c1ccc(Br)cc1 | -0.8 | -1.0 | 3.0 | 5.1 | -4.4 | /
O=C(Cc1csc(-c2cccc(Cl)c2)n1)Nc1cccc(S(=O)(=O)NC2=NCCC2)c1 | 6.4 | -0.8 | 1.6 | 4.2 | / | /
COc1ccc(C(=O)OCC(=O)NC2CC2)cc1[N+](=O)[O-] | 11.6 | 31.2* | 4.8 | 11.4 | -9.1 | 23.6
O=C1OC(/C(=C\Nc2cc(Cl)ccc2O)[N+](=O)[O-])c2ccccc21 (stereo not given) | 9.2 | 49.3* | 1.6 | 17.7 | -2.1 | 45.6*
COc1ccc(C(=O)OCC2CC(c3ccccc3)N(C)O2)cc1 (stereo not given) | 12.9 | 56.3* | 3.5 | 11.3 | -5.6 | 44.7*
COc1ccccc1C/C(N)=N/OC(=O)COc1cccc(C)c1C | 4.0 | -8.7 | 6.9 | 0.0 | -2.4 | /
CC(C)OC(=O)C1Cc2ccccc2CN1S(=O)(=O)c1cccs1 (stereo not given) | 1.9 | -8.0 | 5.7 | -0.1 | / | /
COc1ccccc1C/C(N)=N/OC(=O)/C=C/c1ccccc1 | 12.5 | 69.5* | -1.4 | 3.3 | -6.2 | 71.6*
Cc1c(NC(=O)COC(=O)C2CC3C=CC2C3)c(=O)n(-c2ccccc2)n1C (stereo not given) | 12.4 | -2.8 | 1.3 | 2.0 | 0.6 | /
OCc1ncccc1O | -0.3 | 0.7 | 4.8 | -8.8 | 6.7 | /
COc1ccc(C2c3[nH]c4ccccc4c3CCN2Cc2cccn2-c2ncccn2)cc1C (stereo not given) | 10.5 | 12.2 | -2.2 | 0.2 | -1.5 | /
NC(=O)c1ccc(NC(=O)COC(=O)C2CC3C=CC2C3)cc1 (stereo not given) | 0.5 | -6.8 | 4.0 | 0.9 | / | /
